Measured values published in ChEMBL document CHEMBL3259575, “Evaluation of a large library of (thiazol-2-yl)hydrazones and analogues as histone acetyltransferase inhibitors: enzyme and cellular studies” (2014).

How the values were obtained:
[1] = molecular target: Histone acetyltransferase KAT2B (Homo sapiens) (UniProt Q92831); experiment: Inhibition of recombinant human PCAF catalytic domain (492 to 658 aa) using histone H3 at 100 uM after 1 hr by radiochemical assay in presence of [acetyl-3H]-acetyl coenzyme A
Chain of Histone acetyltransferase KAT2B (Homo sapiens) (Q92831 whole entry, looked up, the tested form may be a part): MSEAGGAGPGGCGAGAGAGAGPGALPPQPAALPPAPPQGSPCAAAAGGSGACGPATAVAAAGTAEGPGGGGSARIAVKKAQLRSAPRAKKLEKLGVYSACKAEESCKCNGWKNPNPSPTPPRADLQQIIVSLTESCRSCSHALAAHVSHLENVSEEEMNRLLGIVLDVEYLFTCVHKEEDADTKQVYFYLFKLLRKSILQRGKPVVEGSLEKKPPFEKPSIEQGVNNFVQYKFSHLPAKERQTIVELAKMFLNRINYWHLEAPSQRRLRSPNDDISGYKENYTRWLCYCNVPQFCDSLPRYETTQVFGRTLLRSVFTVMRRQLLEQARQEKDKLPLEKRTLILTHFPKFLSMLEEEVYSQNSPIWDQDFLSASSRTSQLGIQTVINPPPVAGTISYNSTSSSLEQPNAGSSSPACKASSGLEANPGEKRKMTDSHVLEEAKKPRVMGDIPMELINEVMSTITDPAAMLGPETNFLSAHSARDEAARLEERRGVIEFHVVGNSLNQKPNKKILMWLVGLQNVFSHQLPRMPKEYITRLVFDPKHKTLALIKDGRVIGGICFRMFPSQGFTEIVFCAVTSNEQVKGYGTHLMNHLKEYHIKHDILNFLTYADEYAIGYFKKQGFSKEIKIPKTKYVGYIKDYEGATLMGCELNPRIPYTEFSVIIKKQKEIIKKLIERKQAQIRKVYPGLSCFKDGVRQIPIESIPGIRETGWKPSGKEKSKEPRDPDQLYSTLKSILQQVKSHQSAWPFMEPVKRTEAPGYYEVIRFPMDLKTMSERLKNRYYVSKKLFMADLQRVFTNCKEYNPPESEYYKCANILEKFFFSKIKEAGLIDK

[2] = molecular target: Histone acetyltransferase p300 (Homo sapiens) (UniProt Q09472); experiment: Inhibition of recombinant human p300 catalytic domain (1284 to 1673 aa) using histone H3 at 100 uM after 1 hr by radiochemical assay in presence of [acetyl-3H]-acetyl coenzyme A
Chain of Histone acetyltransferase p300 (Homo sapiens) (Q09472 whole entry, the tested form may be a part): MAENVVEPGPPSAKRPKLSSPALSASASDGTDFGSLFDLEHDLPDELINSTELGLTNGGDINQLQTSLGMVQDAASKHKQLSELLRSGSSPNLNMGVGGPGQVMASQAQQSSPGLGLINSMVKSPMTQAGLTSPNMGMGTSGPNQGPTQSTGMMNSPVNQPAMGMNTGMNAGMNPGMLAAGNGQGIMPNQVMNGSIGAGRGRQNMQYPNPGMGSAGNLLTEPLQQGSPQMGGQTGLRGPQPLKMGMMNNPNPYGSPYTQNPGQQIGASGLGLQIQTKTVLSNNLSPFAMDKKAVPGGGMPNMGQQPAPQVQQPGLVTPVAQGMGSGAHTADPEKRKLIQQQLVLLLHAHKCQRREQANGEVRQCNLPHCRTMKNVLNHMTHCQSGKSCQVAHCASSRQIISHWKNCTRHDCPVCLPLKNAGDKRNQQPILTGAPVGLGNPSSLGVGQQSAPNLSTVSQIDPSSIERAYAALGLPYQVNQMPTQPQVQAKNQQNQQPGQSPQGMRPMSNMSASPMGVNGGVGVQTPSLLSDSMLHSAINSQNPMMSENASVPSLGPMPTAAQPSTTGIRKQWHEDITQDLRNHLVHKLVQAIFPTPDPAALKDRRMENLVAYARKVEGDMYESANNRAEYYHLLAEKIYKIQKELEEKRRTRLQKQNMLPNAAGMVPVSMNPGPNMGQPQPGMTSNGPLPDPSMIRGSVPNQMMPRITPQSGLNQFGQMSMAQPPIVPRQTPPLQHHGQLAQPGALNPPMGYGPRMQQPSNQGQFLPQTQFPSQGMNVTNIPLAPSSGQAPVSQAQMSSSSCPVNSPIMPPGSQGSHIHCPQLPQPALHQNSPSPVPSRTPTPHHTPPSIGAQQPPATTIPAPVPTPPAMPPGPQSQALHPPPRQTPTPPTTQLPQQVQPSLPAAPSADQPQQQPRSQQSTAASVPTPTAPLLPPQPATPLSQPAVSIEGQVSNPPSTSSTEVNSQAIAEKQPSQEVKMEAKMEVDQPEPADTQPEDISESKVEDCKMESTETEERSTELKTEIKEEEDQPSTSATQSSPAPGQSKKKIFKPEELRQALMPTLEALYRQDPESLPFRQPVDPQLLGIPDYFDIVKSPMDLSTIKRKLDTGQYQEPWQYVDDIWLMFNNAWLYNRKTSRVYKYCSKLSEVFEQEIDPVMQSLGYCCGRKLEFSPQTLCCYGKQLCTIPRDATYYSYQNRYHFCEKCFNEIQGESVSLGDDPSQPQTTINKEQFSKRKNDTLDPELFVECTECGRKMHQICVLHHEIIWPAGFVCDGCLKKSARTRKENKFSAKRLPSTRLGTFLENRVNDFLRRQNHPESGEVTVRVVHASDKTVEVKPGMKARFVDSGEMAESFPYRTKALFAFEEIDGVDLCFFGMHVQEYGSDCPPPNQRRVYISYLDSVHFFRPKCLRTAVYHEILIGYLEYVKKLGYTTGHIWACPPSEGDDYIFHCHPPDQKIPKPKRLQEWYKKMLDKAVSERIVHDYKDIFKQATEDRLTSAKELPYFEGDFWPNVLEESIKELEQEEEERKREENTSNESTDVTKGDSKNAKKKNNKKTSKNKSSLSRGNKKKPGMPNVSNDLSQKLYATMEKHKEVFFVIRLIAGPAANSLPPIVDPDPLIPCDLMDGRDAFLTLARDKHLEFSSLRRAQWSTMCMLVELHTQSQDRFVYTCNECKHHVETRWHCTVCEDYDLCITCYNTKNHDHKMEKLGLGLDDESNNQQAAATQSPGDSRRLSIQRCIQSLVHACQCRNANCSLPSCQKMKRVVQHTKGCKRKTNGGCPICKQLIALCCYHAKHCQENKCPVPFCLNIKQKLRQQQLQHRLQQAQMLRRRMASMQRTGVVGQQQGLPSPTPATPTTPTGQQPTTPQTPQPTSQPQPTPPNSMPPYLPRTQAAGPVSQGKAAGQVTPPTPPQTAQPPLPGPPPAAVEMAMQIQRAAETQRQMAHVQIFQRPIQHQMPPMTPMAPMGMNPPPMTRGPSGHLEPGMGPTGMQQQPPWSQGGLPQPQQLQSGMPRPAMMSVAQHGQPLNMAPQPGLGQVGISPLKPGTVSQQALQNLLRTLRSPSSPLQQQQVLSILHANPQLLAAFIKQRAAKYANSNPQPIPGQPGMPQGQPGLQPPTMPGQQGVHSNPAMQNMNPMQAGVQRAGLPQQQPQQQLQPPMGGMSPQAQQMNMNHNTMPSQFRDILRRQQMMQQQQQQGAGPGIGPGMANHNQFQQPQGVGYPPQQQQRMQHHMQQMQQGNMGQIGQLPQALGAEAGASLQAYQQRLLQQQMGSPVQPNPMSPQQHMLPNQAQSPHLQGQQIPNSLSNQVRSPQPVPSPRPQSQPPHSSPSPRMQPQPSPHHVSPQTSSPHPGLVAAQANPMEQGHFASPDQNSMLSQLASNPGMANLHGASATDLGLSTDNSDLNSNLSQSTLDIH

[3] = molecular target: Histone acetyltransferase p300 (Homo sapiens) (UniProt Q09472); experiment: Inhibition of recombinant human p300 catalytic domain (1284 to 1673 aa) using histone H3 at 400 uM after 1 hr by radiochemical assay in presence of [acetyl-3H]-acetyl coenzyme A
[4] = molecular target: Histone acetyltransferase p300 (Homo sapiens) (UniProt Q09472); experiment: Inhibition of recombinant human p300 catalytic domain (1284 to 1673 aa) using histone H3 at 200 uM after 1 hr by radiochemical assay in presence of [acetyl-3H]-acetyl coenzyme A
[5] = system: HCT-116; experiment: Induction of apoptosis in human HCT116 cells at 100 uM after 30 hrs by FACS analysis relative to control; assay type: functional
In short: (§1)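 Cells cultured at 37 °C, 5% CO2 in RPMI-1640 plus 10% heat-inactivated FBS and antibiotics; treated 30 h; apoptosis read by FACS as the pre-G1 population, compared with untreated control.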

[6] = system: U-937; experiment: Induction of apoptosis in human U937 cells at 100 uM after 30 hrs by FACS analysis relative to control; assay type: functional; in short: as §1

Compound | inhibition [1] [%] | inhibition [2] [%] | inhibition [3] [%] | inhibition [4] [%] | Activity [5] [%] | Activity [6] [%]
Cc1csc(NN=C2CCCC2)n1 | 30 | 0 |  |  |  | 
O=[N+]([O-])c1cccc(-c2csc(NN=C3CCCC3)n2)c1 | 15 | 44 | 60 | 51 |  | 
CC1CC/C(=N/Nc2nc(-c3ccc4ccccc4c3)cs2)C1 (stereo unspecified) | 0 | 4 |  |  |  | 
COc1ccc(-c2csc(N/N=C3/CCCC(C)C3)n2)cc1 (stereo unspecified) | 4 | 19 |  |  |  | 
CC1CC/C(=N/Nc2nc(-c3ccc(C#N)cc3)cs2)C1 (stereo unspecified) | 6 | 35 |  |  |  | 
Clc1ccc(-c2csc(NN=C3CCCCCCC3)n2)cc1 | 6 | 15 |  |  |  | 
O=c1cc(-c2ccc(Cl)cc2)nc(NN=C2CCCC2)[nH]1 | 10 | 31 | 54 | 46 |  | 
COc1ccc(-c2csc(NN=C3CCCC3)n2)cc1 | 11 | 33 | 57 | 47 |  | 
O=c1cc(-c2ccccc2)nc(NN=C2CCCC2)[nH]1 |  | 3 |  |  |  | 
CC(C)=NNc1nc(-c2ccc(F)cc2)cs1 | 0 | 34 |  |  |  | 
O=c1cc(-c2cccc([N+](=O)[O-])c2)nc(NN=C2CCCC2)[nH]1 |  | 9 |  |  |  | 
CC(C)=NNc1nc(-c2ccc(Cl)cc2)cs1 | 1 | 31 | 60 | 45 |  | 
CC1CC/C(=N/Nc2nc(-c3ccc(F)cc3)cs2)C1 (stereo unspecified) | 8 | 5 |  |  |  | 
C/C(=N/Nc1nc(-c2ccc(Cl)cc2)cs1)c1ccccc1 | 9 | 7 |  |  |  | 
CC(C)=NNc1nc(-c2ccc(Br)cc2)cc(=O)[nH]1 |  | 9 |  |  |  | 
CC1(C)C=C/C(=N\Nc2nc(-c3ccc(Cl)cc3)cs2)CC1 | 0 | 0 |  |  |  | 
CCOC(=O)c1csc(N/N=C2/CCC(C)C2)n1 (stereo unspecified) | 8 | 22 |  |  |  | 
CC(C)=NNc1nc(-c2cccc([N+](=O)[O-])c2)cc(=O)[nH]1 |  | 4 |  |  |  | 
C/C(=N/Nc1nc(-c2ccc(Cl)cc2)cs1)c1ccco1 | 2 | 26 |  |  |  | 
Clc1ccc(-c2csc(NN=C3CCCC3)n2)cc1 | 1 | 34 | 61 | 47 |  | 
C/C(=N/Nc1nc(-c2ccc(Cl)cc2)cs1)c1nccs1 | 10 | 46 | 67 | 55 |  | 

Compound | inhibition [1] [%] | inhibition [2] [%] | inhibition [3] [%] | inhibition [4] [%] | Activity [5] [%] | Activity [6] [%]
CC(C)=NNc1nc(-c2ccccc2)c(C)s1 | 5 | 20 |  |  |  | 
CC(C)=NNc1nc(-c2ccccc2)cc(=O)[nH]1 |  | 4 |  |  |  | 
CC1CC/C(=N/Nc2nc(-c3ccc(Cl)cc3)cc(=O)[nH]2)C1 (stereo unspecified) | 8 | 41 | 64 | 55 |  | 
CC1CC/C(=N/Nc2nc(-c3ccc(Br)cc3)cc(=O)[nH]2)C1 (stereo unspecified) |  | 12 |  |  |  | 
CC(C)=NNc1nc(-c2ccc(-c3ccccc3)cc2)cs1 | 0 | 20 |  |  |  | 
COc1ccc(-c2csc(N/N=C3/CCC(C)C3)n2)cc1 (stereo unspecified) | 5 | 28 |  |  |  | 
Clc1ccc(-c2csc(NN=C3CCCCCC3)n2)cc1 | 0 | 20 |  |  |  | 
CCC/C(C)=N/Nc1nc(-c2ccc(Cl)cc2)cs1 | 7 | 19 |  |  |  | 
CC(C)=NNc1nc(-c2ccc(Cl)cc2Cl)cs1 | 16 | 30 |  |  |  | 
CC1CC/C(=N/Nc2nc(-c3ccccc3)cc(=O)[nH]2)C1 (stereo unspecified) |  | 0 |  |  |  | 
CCOC(=O)c1csc(NN=C(C)C)n1 | 0 | 22 |  |  |  | 
Clc1ccc(-c2csc(N/N=C\c3ccncc3)n2)cc1 | 13 | 37 |  |  |  | 
CCC(C)/C(C)=N/Nc1nc(-c2ccc(Cl)cc2)cs1 (stereo unspecified) | 9 | 2 |  |  |  | 
CC(C)=NNc1nc(-c2ccc3ccccc3c2)cs1 | 10 | 25 |  |  |  | 
Cc1sc(NN=C2CCCC2)nc1-c1ccccc1 | 2 | 2 |  |  |  | 
CC1CC/C(=N/Nc2nc(-c3cccc([N+](=O)[O-])c3)cc(=O)[nH]2)C1 (stereo unspecified) |  | 14 |  |  |  | 
COc1ccc(-c2csc(NN=C(C)C)n2)cc1 | 5 | 21 |  |  |  | 
COc1ccc(-c2csc(NN=C3CCCCCC3)n2)cc1 | 0 | 16 |  |  |  | 
CC(C)=NNc1nc(-c2ccc(Cl)cc2)cc(=O)[nH]1 |  | 7 |  |  |  | 
Cc1sc(N/N=C2/CCC(C)C2)nc1-c1ccccc1 (stereo unspecified) | 3 | 15 |  |  |  | 
C/C(=N/Nc1nc(-c2ccc(Cl)cc2)cs1)c1ccc2ccccc2c1 | 7 | 16 |  |  |  | 

Compound | inhibition [1] [%] | inhibition [2] [%] | inhibition [3] [%] | inhibition [4] [%] | Activity [5] [%] | Activity [6] [%]
C/C(=N/Nc1nc(-c2ccc(Cl)cc2)cs1)c1cccnc1 | 11 | 1 |  |  |  | 
CCCC/C(C)=N/Nc1nc(-c2ccc(Cl)cc2)cs1 | 8 | 0 |  |  |  | 
C/C(=N/Nc1nc(-c2ccc(Cl)cc2)cs1)C1c2ccccc2-c2ccc(C(=O)O)cc21 (stereo unspecified) | 14 | 37 |  |  |  | 
C[C@@H]1CCC/C(=N/Nc2nc(-c3ccc(Cl)cc3)cs2)C1 | 0 | 27 |  |  |  | 
CC1CCC/C(=N/Nc2nc(-c3ccc(Cl)cc3)cs2)C1 (stereo unspecified) | 0 | 9 |  |  |  | 
Nc1nc(-c2ccc(Cl)cc2)cs1 | 0 | 31 |  |  |  | 
Clc1ccc(-c2csc(N/N=C\c3cccc4ccccc34)n2)cc1 | 0 | 9 |  |  |  | 
COc1ccc(-c2csc(N/N=C3\CCC[C@@H](C)C3)n2)cc1 | 0 | 27 |  |  |  | 
C/C(=N/Nc1nc(-c2ccc(Cl)cc2)cs1)C1CCCCC1 | 8 | 3 |  |  |  | 
NNc1nc(-c2ccccc2)cs1 | 16 | 5 |  |  |  | 
CCCCC/C(C)=N/Nc1nc(-c2ccc(Cl)cc2)cs1 | 16 | 5 |  |  |  | 
CC1CC/C(=N/Nc2nc(-c3ccc(Cl)cc3)cs2)C1 (stereo unspecified) | 0 | 27 |  |  | 11.5 | 29
CC1CCC/C1=N/Nc1nc(-c2ccc(Cl)cc2)cs1 (stereo unspecified) | 2 | 33 |  |  |  | 
C=CCC/C(C)=N/Nc1nc(-c2ccc(Cl)cc2)cs1 | 12 | 32 |  |  |  | 
C/C(=N/Nc1nc(-c2ccc(Cl)cc2)cs1)c1cccs1 | 5 | 26 |  |  |  | 
Clc1ccc(-c2csc(N/N=C\c3ccco3)n2)cc1 | 9 | 15 |  |  |  | 
Clc1ccc(-c2csc(N/N=C\c3ccc4c(c3)OCO4)n2)cc1 | 0 | 11 |  |  |  | 
c1ccc(-c2csc(NN=C3CCCC3)n2)cc1 | 15 | 37 | 54 | 56 |  | 
c1ccc2cc(-c3csc(NN=C4CCCC4)n3)ccc2c1 | 8 | 19 |  |  |  | 
CCC(CC)=NNc1nc(-c2ccc(Cl)cc2)cs1 | 10 | 35 |  |  |  | 
CC1CC/C(=N/Nc2nc(-c3ccc(F)cc3F)cs2)C1 (stereo unspecified) | 18 | 14 |  |  |  | 

Compound | inhibition [1] [%] | inhibition [2] [%] | inhibition [3] [%] | inhibition [4] [%] | Activity [5] [%] | Activity [6] [%]
COc1cccc(-c2csc(NN=C3CCCC3)n2)c1 | 11 | 31 | 62 | 51 |  | 
CCOC(=O)c1csc(NN=C2CCCC2)n1 | 5 | 19 |  |  |  | 
COc1ccc(-c2csc(N/N=C3/CCCC3C)n2)cc1 (stereo unspecified) | 2 | 32 |  |  |  | 
COc1cccc(-c2csc(NN=C(C)C)n2)c1 | 4 | 30 |  |  |  | 
O=C1CSC(NN=C2CCCC2)=N1 | 1 | 0 |  |  |  | 
Clc1ccc(-c2csc(N/N=C\c3cccnc3)n2)cc1 | 17 | 28 |  |  |  | 
CC(C)=NNc1nc(-c2ccccc2)cs1 | 0 | 14 |  |  |  | 
C/C(=N/Nc1nc(-c2ccc(Cl)cc2)cs1)c1ccncc1 | 10 | 36 |  |  |  | 
CC(C)=NNc1nc(C)cs1 | 3 | 13 |  |  |  | 
CC(C)=NNc1nc(-c2cc3ccccc3oc2=O)cs1 | 12 | 32 | 56 | 46 |  | 
O=c1cc(-c2ccc(Br)cc2)nc(NN=C2CCCC2)[nH]1 |  | 9 |  |  |  | 
Clc1ccc(-c2csc(NN=C3CCCC3)n2)c(Cl)c1 | 21 | 30 |  |  |  | 
Clc1ccc(-c2csc(N/N=C\c3cccs3)n2)cc1 | 4 | 13 |  |  |  | 
CC/C(C)=N/Nc1nc(-c2ccc(Cl)cc2)cs1 | 8 | 33 |  |  |  | 
CCCCCC/C(C)=N/Nc1nc(-c2ccc(Cl)cc2)cs1 | 10 | 8 |  |  |  | 
CC(C)=NNc1nc(-c2ccc(Br)cc2)cs1 | 13 | 42 | 63 | 53 |  | 
CC(C)=NN=C1NC(=O)CS1 | 7 | 14 |  |  |  | 
Nc1nc(-c2ccccc2)cs1 | 3 | 4 |  |  |  | 
